An excerpt weighted towards active compounds, which were near 2.5% of everything screened.
PAD4 FP inh – inhibitors of human PAD4; Q9UM07; recombinant PAD4, RCA probe fluorescence polarization; inhibition, % at 6.36 µM; hit rate 0.41% among 330,000;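 active means percent inhibition above a cutoff equal to the mean of all tested compounds plus 3 SD, cut at about 15% in these data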;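 further: 0% = PAD4 with RCA probe and DMSO and 100% = probe without PAD4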
GSTO1 counter – GSTO1 inhibition, counter-screen for RBBP9 inhibitors. P78417. recombinant GSTO1, activity-based probe fluorescence polarization. inhibition, % at 5.96 µM. hit rate 1.1% among 300,000. AID 1974;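 active means inhibition above the campaign mean inhibition plus 3 SD, cut at about 35% in these data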;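 further: 0% = GSTO1-1 with DMSO and 100% = wells lacking GSTO1-1 enzyme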
TDP2 inh – TDP2 (human) inhibition, absorbance primary screen; O95551; hit rate 0.34% among 370,000; recombinant TDP2, T5PNP hydrolysis, p-nitrophenol absorbance 415 nm; AID 720702; inhibition, % at 12.8 µM;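 active means inhibition above the mean of all tested compounds plus 3 SD, set per campaign, cut at about 25% in these data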;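 further: 0% = DMSO with enzyme and 100% = buffer with substrate but no TDP2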
Target sequence (O95551 whole entry, looked up): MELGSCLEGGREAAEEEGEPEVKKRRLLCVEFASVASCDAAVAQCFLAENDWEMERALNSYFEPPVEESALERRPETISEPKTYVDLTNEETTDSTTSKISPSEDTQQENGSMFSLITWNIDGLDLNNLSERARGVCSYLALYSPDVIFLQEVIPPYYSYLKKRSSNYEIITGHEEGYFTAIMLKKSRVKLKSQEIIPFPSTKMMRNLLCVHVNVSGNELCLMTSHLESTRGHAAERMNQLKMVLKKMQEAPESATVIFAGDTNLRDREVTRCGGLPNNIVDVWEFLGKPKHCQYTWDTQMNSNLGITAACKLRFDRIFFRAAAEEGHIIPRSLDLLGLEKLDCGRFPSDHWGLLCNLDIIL
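System – recombinant human TDP2 · Quantity – TDP2 enzyme at 120 nM final · Doses – single concentration, 12.8 µM nominal, with 1% DMSO · Incubation – 2 h at 37 °C · Measured by – epi absorbance of p-nitrophenol freed from T5PNP by hydrolysis · Read-out – % inhibition relative to enzyme-containing and enzyme-free wells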
eLon inh – inhibits E. coli Lon protease; P0A9M0; purified E. coli Lon protease, fluorescence polarization; inhibition, % at 7.94 µM; hit rate 0.42% among 360,000; AID 602123; in the data active means inhibition above about 13%, passing the limit was not always enough;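 further: 0% = enzyme with probe and DMSO and 100% = no enzyme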
PRMT1 FP inh – inhibitors of human PRMT1; hit rate 1.3% among 370,000; AID 652257; inhibition, % at 2.79 µM; Q99873; recombinant PRMT1, activity-based probe fluorescence polarization;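 active means inhibition above about 21% made by adding two undisclosed values, limit read from the data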
Target sequence (Q99873 whole entry, looked up): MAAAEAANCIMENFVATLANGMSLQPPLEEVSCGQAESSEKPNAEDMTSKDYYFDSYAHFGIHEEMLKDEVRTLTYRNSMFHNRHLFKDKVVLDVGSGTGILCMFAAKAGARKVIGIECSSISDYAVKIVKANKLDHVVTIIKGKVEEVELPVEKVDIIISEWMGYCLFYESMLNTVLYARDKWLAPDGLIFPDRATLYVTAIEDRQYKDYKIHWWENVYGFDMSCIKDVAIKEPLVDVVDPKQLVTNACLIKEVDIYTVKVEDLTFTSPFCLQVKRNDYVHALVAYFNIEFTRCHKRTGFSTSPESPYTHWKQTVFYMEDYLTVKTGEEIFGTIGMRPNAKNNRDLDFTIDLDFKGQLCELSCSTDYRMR
E coli Lon conf – E. coli Lon inhibition confirmation; inhibition, % at 7.94 µM; shares compounds with eLon inh; hit rate 31% among 1,400; purified E. coli Lon, fluorescence polarization; in the data active means inhibition above about 16%;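 further: 0% = enzyme with probe and DMSO and 100% = no enzyme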
Numbers without * were called inactive; x = not tested or not shown; + = active, no number.

SMILES | PAD4 FP inh | GSTO1 counter | TDP2 inh | eLon inh | PRMT1 FP inh | E coli Lon conf
CCCCCN1CCCCC(NC(=O)c2ccc3ccccc3c2)C1=O (centres undefined) | x | x | 5.3 | x | -4.4 | x
O=C(c1cc2ccccc2o1)N1CCN(S(=O)(=O)c2ccccc2)CC1 | x | x | -8.9 | 18.6* | 3.0 | -7.2
Cn1ncc(Br)c1NC(=O)c1cc(Cl)cc(Cl)c1 | 2.0 | -2.8 | x | 2.8 | x | x
CCCCNS(=O)(=O)CC1NCc2ccc(C)cc21 (centres undefined) | x | x | 6.7 | x | 3.1 | x
CC(=O)Nc1cccc(-c2ccnc3c2CC(C)(C(=O)NCC2CC2)O3)c1 (centres undefined) | x | x | 2.4 | 47.4* | 3.8 | -4.7
CCN=c1scc(-c2ccco2)n1/N=C/c1ccc(O)cc1 | -0.8 | -2.2 | -9.1 | -9.6 | 7.4 | x
O=C1c2ccccc2C(O)N1Cc1ccc2c(c1)OCO2 (centres undefined) | 1.5 | 5.8 | 6.5 | 15.4* | 3.7 | -0.6
CCOC(=O)c1c(C)oc2c1c(C=NCc1ccccn1)c(O)c1ccccc12 | x | x | 30.3* | 123.6* | 21.4* | 134.8*
CN(C)Cc1ccccc1-c1cccc2nccn12 | x | x | -7.7 | 16.9* | 2.7 | 5.4
C=CCOc1ccc(CNCC2CCCO2)cc1 (centres undefined) | -2.2 | -2.8 | 9.4 | 54.5* | -5.4 | 4.5
Cc1cc(Br)ccc1OCC(=O)NNC(=O)c1cnccn1 | 0.9 | 4.9 | -9.2 | 70.8* | 0.1 | -7.3
O=C(CCNC(=O)c1ccco1)NCc1ccc(F)cc1 | -10.6 | x | -7.0 | 2.1 | -3.9 | x
CCOC(=O)/C=c1\s/c(=C\c2ccc(C(F)(F)F)cc2)c(=O)n1CC(=O)NCc1ccco1 | -5.8 | -12.1 | 0.0 | -3.8 | -2.2 | x
CC(=O)N1CCN(C2=Nc3cccc4cccc2c34)CC1 | -3.3 | -1.9 | 6.0 | 18.0* | 6.4 | 22.6*
Cc1cc(C)c(NC(=O)C2CCN(S(C)(=O)=O)CC2)c(C)c1 | x | x | 2.7 | -4.5 | -5.3 | x
CCn1c(SCC(=O)Nc2ccc(N3CCOCC3)cc2)nnc1-c1ccco1 | -3.3 | 5.5 | 0.1 | 27.1* | -0.1 | 2.0
O=C(Oc1ccc2c3c(c(=O)oc2c1)CCCC3)c1cccs1 | 3.0 | 4.0 | -5.5 | 18.1* | 2.0 | 25.4*
CCCCC(=O)Nc1nnc(SCC(=O)NC2CCCC2)s1 | -1.7 | 7.1 | 6.0 | -8.4 | -0.8 | x
CC(NCCC(Cc1ccccc1)c1ccco1)c1ccccc1 (centres undefined) | -1.5 | 6.3 | -8.7 | 17.6* | -0.4 | 11.6
O=C(NCCc1ccccc1)c1cccc(NC(=O)C2CCCC2)c1 | x | x | 2.9 | 16.1* | 3.7 | -1.3
COc1ccc(C2Nc3ccccc3NC3=C2C(=O)CC(C)(C)C3)cc1 (centres undefined) | -3.9 | 3.3 | 4.0 | 63.8* | 3.5 | 9.9
CCOc1ccccc1N(CC)C(=O)c1ccc2c(=O)n3c(nc2c1)CCCCC3 | -1.7 | -3.3 | -12.0 | 20.9* | -0.2 | -3.2
COc1ccccc1C(=O)NCCn1ccc2ccccc21 | -10.7 | -3.2 | -7.0 | 15.7* | 0.9 | 10.2
CCOC(=O)N1CCN(CC(=O)c2ccc(O)cc2O)CC1 | -7.6 | -1.1 | -9.5 | 25.2* | 3.5 | 29.5*
S=c1[nH]nc(-c2ccco2)n1/N=C/c1cccc(Cl)c1 | 0.0 | -5.5 | 0.3 | 3.0 | 14.8 | x
SMILES | PAD4 FP inh | GSTO1 counter | TDP2 inh | eLon inh | PRMT1 FP inh | E coli Lon conf
CN(C(=O)[C@@H]1CC=C[C@@H]2CCN(C3CCCCC3)C(=O)[C@@H]21)c1ccccc1 | x | x | 4.0 | x | -5.2 | x
CN1Cc2c(N3CCOCC3)nc(SCc3ccccc3)c(C#N)c2CC1(C)C | -1.0 | -8.1 | -5.3 | 44.7* | -0.5 | -5.0
CCOC(=O)C1=NOC(C(=O)NCc2ccccc2)(C(=O)c2ccc(OC)cc2)C1 (centres undefined) | x | x | -0.4 | x | -0.9 | x
COCCn1c(SCC(=O)c2cc(C)n(C)c2C)nc2ccccc2c1=O | 3.3 | 9.1 | 3.3 | 14.6* | -0.1 | 3.7
CCOC(=O)C1=C(N)Oc2cc(O)ccc2C1c1ccc(F)cc1F (centres undefined) | -2.5 | 1.2 | 9.2 | 33.5* | 5.9 | -16.6
COc1ccc(C(C(=O)NC2CCCC2)N(CC2CCCO2)C(=O)Cn2nnc(-c3ccc(C)o3)n2)cc1 (centres undefined) | -0.3 | 0.7 | -5.3 | 18.4* | 3.5 | -10.0
CCOC(=O)N1CCN(C2=Nc3cccc4cccc2c34)CC1 | -0.6 | 6.7 | 6.1 | 2.0 | 3.4 | x
O=c1c2ccccc2[nH]n1[C@@H](Cc1ccccc1)Cn1cc(-c2ccc(-c3ccccc3)cc2)nn1 | x | x | 5.0 | x | 8.0 | x
CCCCC1=CC2=C(c3ccco3)C(=O)C(C)(OC(=O)c3ccc(OC)cc3)C(=O)C2=CN1CCCCO (centres undefined) | -0.7 | -2.7 | 7.6 | 37.2* | 9.7 | 2.4
O=C(CCCn1c(=O)c2sccc2n(Cc2cc(=O)n3ccccc3n2)c1=O)NCc1ccco1 | -1.7 | 2.4 | -6.2 | 15.4* | 1.6 | 0.5
COc1ccc(OC)c(CN2C(=O)COc3ccccc3C2c2nnnn2C2CCCC2)c1 (centres undefined) | x | x | 2.1 | x | 2.8 | x
Cc1c([N+](=O)[O-])nnn1-c1cc(Cl)cc(Cl)c1 | -2.8 | 1.5 | x | 27.5* | x | 0.9
COc1ccc2c3c(cccc13)OC2=O | 0.5 | 5.9 | -9.7 | 7.5 | 2.4 | x
CCOc1ccc(C2Nc3ccccc3NC3=C2C(=O)CC(C)(C)C3)cc1OC (centres undefined) | 8.3 | 3.4 | 12.0 | 28.7* | 2.4 | -2.3
C=CCn1c(SCC(=O)Nc2sc3c(c2C#N)CCC(C)C3)nc2cc(C(=O)O)ccc2c1=O (centres undefined) | -2.5 | x | 1.7 | 47.9* | 1.2 | 2.0
CC1CN(C(=O)C2CCCC2)C(C)CN1C(=O)C1CCCC1 (centres undefined) | 2.0 | 3.0 | -3.6 | 2.8 | -1.4 | x
Cc1cc(C)c2c(N)c(C(=O)c3ccccc3)oc2n1 | 1.6 | 19.7 | 5.5 | 0.7 | -0.8 | x
O=C(O)CC(NNC(=O)c1ccccc1)C(=O)Nc1cccc([N+](=O)[O-])c1 (centres undefined) | -0.4 | 1.7 | -0.1 | 16.3* | 9.9 | 12.0
CCN=c1scc(C)n1/N=C/c1ccc(O)c(O)c1O | 2.5 | 69.3* | -3.1 | 24.8* | 59.6* | 22.0*
